MrgX1 ag – agonists of human MrgX1 receptor; Q96LB2; MrgX1-HEK293 cells, Fluo-4 calcium fluorescence, agonist mode; active compounds read high; B-score at 10 µM; 310,000 compounds, 0.44% hits; AID 588627;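 active = calcium response B-score plate-corrected fluorescence ratio at least 3 library SD, with starting fluorescence B-score inside 5 SD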
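Material: MrgX1-expressing HEK293 cells; input: 15,000 cells per well; doses: test compound given as first of three sequential additions; schedule: overnight plating before 1 h dye loading; technique: Fluo-4 NW calcium-flux fluorescence, kinetic read; evaluation: baseline-normalised fluorescence change ratio, B-scored; control set: plate-wise positive and negative controls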
RGS4 block – human RGS4 inhibition | 310,000 compounds, 0.45% hits | B-score at 10 µM | AID 463165 | HEK293 M3R/RGS4 inducible, Fluo-4 calcium flux; active compounds read high; triggered by carbachol at its EC20;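 active = B-score, a plate-corrected calcium signal, over three deviations above library mean, with baseline fluorescence within five deviations of library mean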;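 also: RGS4 expression induced by doxycycline in cells with stable M3 receptor; B-score is computed from the integrated fluorescence ratio over baseline after carbachol; higher B-score means a larger calcium signal and so more RGS4 inhibition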
RGS4 pot – RGS4 potentiation or activation | 310,000 compounds, 0.92% hits | B-score at 10 µM | HEK293 M3R/inducible RGS4, carbachol calcium flux Fluo4; active compounds read low | AID 463111;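 active = B-score of the integrated calcium signal more than 4 SD below the library mean, with starting fluorescence not abnormally high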;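 also: negative B-score means reduced calcium response which marks RGS4 activation or potentiation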
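System – HEK293 FlpIn-TREx cells, stable M3R, doxycycline-inducible RGS4 · Reagent – ECmax carbachol challenge · Times – compound preincubation 20 min at room temperature before agonist · Technique – Fluo4 fluorescence kinetic imaging of calcium · Measure – B score of integrated Fluo4 ratio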
MrgX1 antagonist – antagonists of human MrgX1 receptor; MRGX1-HEK293 calcium flux, Fluo-4, BAM8-22 antagonism; active compounds read low; 310,000 compounds, 1.3% hits; B-score at 10 µM;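 active = calcium-response B-score plate-corrected more than 3 library SD below zero, starting fluorescence within 5 deviations, no agonist response on first addition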;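 also: peak minus trough fluorescence over baseline after final BAM8-22 challenge near maximal dose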
KCC2 mod – modulators of human KCC2 chloride dependent transport; Q9H2X9; KCC2 cells, thallium flux FluoZin-2 fluorescence; B-score of Tl+ flux slope (higher = more flux/activation; lower = inhibition) at 10 µM; 190,000 compounds, 2.2% hits;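 active = thallium flux slope and its plate-corrected score both differing from the plate sample mean at a set confidence after two filtering rounds, in either direction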;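 also: slope of fluorescence scaled to starting intensity during 10 to 20 s after thallium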
MrgX1 PAM – human MrgX1 positive allosteric modulation, primary screen; Q96LB2; MrgX1-HEK293, Fluo-4 calcium flux, FDSS; active compounds read high; B-score at 10 µM; 310,000 compounds, 0.63% hits; AID 588675;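 active = plate-corrected calcium response at least 3 library SD above typical, normal starting fluorescence, not activating the receptor alone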;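 also: compound read alongside a low EC10 to EC30 dose of BAM8-22 agonist; peak minus trough fluorescence over baseline measured at the second addition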
RGS4 block valid – RGS4 inhibitor validation; shares compounds with RGS4 block; HEK293 M3R/RGS4, carbachol calcium Fluo-4 fluorescence; carbachol added at its EC20; 0 = buffer wells, 100 = carbachol control; calcium response, % at 10 µM; 1,700 compounds, 65% hits; AID 492999;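 active = duplicate-averaged calcium response above the buffer-only control mean plus 5 SD of those controls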;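 also: integrated fluorescence ratio F max minus min over baseline F0; higher response in RGS4-induced cells means RGS4 inhibition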
M3R Ca ctr – non-induced cell nonspecific activity of RGS4 inhibitors; shares compounds with RGS4 block; HEK293 M3R non-induced, carbachol calcium Fluo-4; submaximal (EC20) carbachol stimulus; buffer wells 0%, carbachol control wells 100%; activity (percent), % at 10 µM; 1,900 compounds, 20% hits; AID 493000; call rule not given here;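 also: RGS4 induction absent so cells express M3R without RGS4; higher means more calcium signal and flags a non-specific hit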
RGS4 inh ctr2 – second RGS4 inhibitor counter-screen in uninduced cells lacking carbachol; shares compounds with RGS4 block; HEK293 M3R/RGS4 non-induced, Fluo-4 calcium, no carbachol; normalised: buffer wells 0%, carbachol wells 100%; calcium response (agonist-mode artifact), % at 10 µM; 1,900 compounds, 22% hits;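 active = duplicate-averaged calcium rise in uninduced cells above buffer wells' mean plus 5 SD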
Starred values were filed as active, the others as inactive; i = inactive; . = no result given. This is a sample that favours compounds with a hit; in the whole collection about 4.7% have one here.

SMILES	MrgX1 ag	RGS4 block	RGS4 pot	MrgX1 antagonist	KCC2 mod	MrgX1 PAM	RGS4 block valid	M3R Ca ctr	RGS4 inh ctr2
O=C(O)CCCCCN1C(=O)/C(=C\c2ccc(-c3ccc(Cl)cc3)o2)SC1=S	i	36*	-11*	i	-2.4	i	44%*	i	48%*
Cc1nn(C(C)C(=O)N2CCCC2)c(=O)c2nn(-c3ccccc3)c(C)c12 (configuration not stated)	i	i	i	i	.	i	.	.	.
CC(NS(=O)(=O)c1ccc2c(c1)CC(=O)N2C)c1ccccc1 (configuration not stated)	i	i	i	i	.	i	.	.	.
COc1ccc(OC)c(-c2nc3ccccc3nc2-c2ccccc2)c1	i	i	i	i	-0.095	i	i	i	i
N#CC1=C(N)NC(SCC(=O)Nc2ccccc2)=C(C#N)C12CCCCC2	i	i	i	i	.	i	.	.	.
O=C(NCc1ccccc1Cl)C1CCN(S(=O)(=O)c2ccc(F)cc2)CC1	i	i	i	i	0.25	i	.	.	.
CCOC(=O)[C@@H]1[C@H]2COc3ccc(Br)cc3[C@@H]2N2C(=O)N(c3cccc(Cl)c3)C(=O)[C@]12C	i	i	i	i	.	i	i	i	i
CCN1CCN(CCNC(=O)c2ccc(CS(=O)c3ccc(Br)cc3)o2)CC1 (configuration not stated)	i	i	i	i	.	i	.	.	.
Cc1ccc(-c2cc(-c3ccccc3)nc(N)c2C#N)o1	i	i	i	i	.	i	i	i	i
Cc1ccc(Cc2cc(-c3ccc(C)cc3)n[nH]c2=O)cc1	i	i	i	i	-0.87	i	.	i	i
Cc1nnc(SCc2nc(N)nc(Nc3ccccc3)n2)s1	i	5.4*	i	i	0.5	i	14%*	i	i
CC(Nc1nc(-c2ccc(Cl)cc2)cs1)c1nc2cc(Cl)c(N3CCCCC3)cc2n1CCOCCO (configuration not stated)	i	i	i	i	.	i	.	i	i
CC(=N)c1c(O)c2ccccc2oc1=O	i	i	i	i	0.47	i	.	.	.
Cc1cccc2cc(C(c3nnnn3C(C)(C)C)N(Cc3ccco3)CC3CCCO3)c(=O)[nH]c12 (configuration not stated)	i	i	i	i	0.15	i	i	i	i
O=c1cc(N=Nc2ccc(Cl)cc2)[nH]c(=O)[nH]1	i	17*	i	i	-1.2	i	22%*	i	i
Cc1c(N2C(=O)/C(=C/C3CC=CCC3)SC2=S)c(=O)n(-c2ccccc2)n1C (configuration not stated)	i	i	i	i	0.021	i	.	.	.
S=c1[nH]nc(-c2cc(-c3ccsc3)n[nH]2)n1-c1cccc2ccccc12	i	6.1*	i	i	0.044	i	11%*	i	i
CC(=O)SC(C[N+](=O)[O-])c1cn(C(C)=O)c2ccccc12 (configuration not stated)	39*	16*	i	i	0.42	i	63%*	29%*	34%*
CC(=O)Oc1cc2c(cc1Cl)C1(CC(c3ccccc3Cl)O2)CC(C)(C)NC(=S)N1 (configuration not stated)	i	5*	i	i	-0.29	i	9.0%*	i	i
CC(=O)C1=NOC(CNc2ncc(C(F)(F)F)cc2Cl)C1 (configuration not stated)	i	i	i	i	0.017	i	.	i	i
O=c1ccc(-c2ccc(S(=O)(=O)NCC3CCN(Cc4ccccc4F)CC3)s2)n[nH]1	i	i	i	i	.	i	.	.	.
CC1CC(C)CN(C(=O)C2CCN(S(=O)(=O)c3c(Cl)cccc3Cl)CC2)C1 (configuration not stated)	i	i	i	i	.	i	.	.	.
Cc1nn(CC(=O)NCCN2CCCCCC2)c(=O)c2nn(-c3ccccc3)c(C)c12	i	i	i	i	.	i	.	.	.
CCOc1cccc(-c2c(C(=O)N/N=C/c3ccsc3)nnn2-c2nonc2N)c1	i	i	i	i	.	i	.	i	i
CN(Cc1nc(-c2ccc3c(c2)OCO3)no1)CC1(N2CCOCC2)CCCCC1	i	i	i	i	0.1	i	.	.	.
SMILES	MrgX1 ag	RGS4 block	RGS4 pot	MrgX1 antagonist	KCC2 mod	MrgX1 PAM	RGS4 block valid	M3R Ca ctr	RGS4 inh ctr2
CCOC(=O)[C@@H]1[C@H]2COc3ccc(Br)cc3[C@H]2N2C(=O)N(c3cccc(Cl)c3)C(=O)[C@]12C	i	i	i	i	.	i	i	i	i
CC1CCN(c2nc(-c3ccco3)c3c(c2C#N)CC(C)(C)OC3)CC1	i	i	i	i	-0.4	i	i	i	15%*
O=C(NCN1C(=O)C2C3C=CC(C3)C2C1=O)Nc1ccccc1O (configuration not stated)	i	i	i	i	0.52	i	.	.	.
O=C1/C(=C/c2cccc(Br)c2)SC(=S)N1CCC(=O)N(CCO)c1ccccc1	i	5.3*	i	i	.	i	16%*	34%*	i
O=[N+]([O-])c1ccccc1-c1cc(-c2ccccc2O)n[nH]1	i	i	i	i	-1.4	i	i	i	i
CCC1(CC)Cc2ccccc2-c2nc(NCCO)[nH]c(=O)c21	i	26*	i	i	-2.4	i	101%*	84%*	i
N#C/C(=C\c1cc([N+](=O)[O-])ccc1Cl)C(N)=O	i	5.8*	i	i	0.3	i	12%*	i	8.5%*
CCc1cc(=O)oc2cc(C)cc(OC(C)C(=O)NC(Cc3c[nH]c4ccc(O)cc34)C(=O)O)c12 (configuration not stated)	i	i	i	i	.	i	.	.	.
O=[N+]([O-])c1cc(-c2csc(NC(CO)c3nc4ccccc4n3CCOCCO)n2)ccc1Cl (configuration not stated)	i	7.7*	i	i	.	i	6.0%*	40%*	i
CCCCC(=O)c1c(O)c2ccccc2oc1=O	i	i	i	i	-0.13	i	.	.	.
COc1ccc(/C=C2/C(=O)ON=C2c2ccccc2)cc1OC	i	i	i	i	1.4	i	.	i	64%*
COc1ccc(-c2csc(NC(=O)c3c(OC)cccc3OC)n2)cc1	i	5.5*	i	i	.	i	16%*	30%*	i
CCN(C#N)c1nc(NC(C)C)nc(NC(C)(C)C)n1	i	5.1*	i	i	-0.17	i	7.0%*	i	i
